ChEMBL document CHEMBL1833861 (J Med Chem, 2011)
Calls of active or inactive are those of the source. No cut-off for these calls is given here.

Assays:
[1] = target: Sodium-dependent noradrenaline transporter (Homo sapiens) (UniProt P23975); assay: Binding affinity to NET at 10 uM by radioligand displacement assay
[2] = target: 5-hydroxytryptamine receptor 1E (Homo sapiens) (UniProt P28566); assay: Binding affinity to 5HT1E receptor at 10 uM by radioligand displacement assay
[3] = target: Muscarinic acetylcholine receptor M2 (Homo sapiens) (UniProt P08172); assay: Binding affinity to muscarinic M2 receptor at 10 uM by radioligand displacement assay
[4] = target: T1, Neuronal acetylcholine receptor; alpha4/beta2 (Homo sapiens, UniProt P17787+P43681); assay: Agonist activity at human alpha4beta2 nAChR expressed in human SH-EP1 cells assessed as increase of carbamylcholine-induced 86Rb+ ion efflux by liquid scintillation counting; type: functional, cell-based
T1 sequence (P17787 whole entry): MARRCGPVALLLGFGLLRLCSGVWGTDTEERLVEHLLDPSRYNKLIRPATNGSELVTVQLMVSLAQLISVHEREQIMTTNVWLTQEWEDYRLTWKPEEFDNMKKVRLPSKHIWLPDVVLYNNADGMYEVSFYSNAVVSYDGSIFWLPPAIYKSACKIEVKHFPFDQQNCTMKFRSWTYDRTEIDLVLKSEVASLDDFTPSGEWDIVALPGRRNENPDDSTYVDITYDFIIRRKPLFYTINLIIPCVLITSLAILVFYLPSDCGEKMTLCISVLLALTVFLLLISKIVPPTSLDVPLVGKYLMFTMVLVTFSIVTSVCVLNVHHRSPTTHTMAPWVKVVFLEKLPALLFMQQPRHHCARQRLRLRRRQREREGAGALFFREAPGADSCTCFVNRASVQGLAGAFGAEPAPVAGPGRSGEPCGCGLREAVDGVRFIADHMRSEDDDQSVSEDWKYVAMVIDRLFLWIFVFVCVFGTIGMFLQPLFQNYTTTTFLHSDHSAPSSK
T1 sequence (P43681 whole entry): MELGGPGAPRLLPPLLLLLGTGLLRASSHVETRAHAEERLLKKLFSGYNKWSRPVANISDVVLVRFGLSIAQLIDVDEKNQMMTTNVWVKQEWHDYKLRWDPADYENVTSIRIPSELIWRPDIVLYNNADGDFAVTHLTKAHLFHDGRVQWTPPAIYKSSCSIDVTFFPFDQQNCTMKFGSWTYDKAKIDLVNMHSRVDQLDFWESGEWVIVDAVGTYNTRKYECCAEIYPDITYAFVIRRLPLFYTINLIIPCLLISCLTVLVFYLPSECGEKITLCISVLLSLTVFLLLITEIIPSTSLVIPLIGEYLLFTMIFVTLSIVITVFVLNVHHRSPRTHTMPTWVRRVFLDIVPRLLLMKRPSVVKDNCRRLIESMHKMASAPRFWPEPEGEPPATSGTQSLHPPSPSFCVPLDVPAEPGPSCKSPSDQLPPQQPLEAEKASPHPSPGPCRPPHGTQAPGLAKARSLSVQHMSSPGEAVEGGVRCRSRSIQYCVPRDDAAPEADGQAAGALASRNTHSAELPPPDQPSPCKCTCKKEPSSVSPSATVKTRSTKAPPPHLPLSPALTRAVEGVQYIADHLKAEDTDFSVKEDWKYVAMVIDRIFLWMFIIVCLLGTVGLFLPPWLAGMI

[5] = target: Muscarinic acetylcholine receptor M3 (Homo sapiens) (UniProt P20309); assay: Binding affinity to muscarinic M3 receptor at 10 uM by radioligand displacement assay
[6] = target: Histamine H3 receptor (Homo sapiens) (UniProt Q9Y5N1); assay: Binding affinity to histamine H3 receptor at 10 uM by radioligand displacement assay
[7] = target: 5-hydroxytryptamine receptor 2B (Homo sapiens) (UniProt P41595); assay: Binding affinity to 5HT2B receptor at 10 uM by radioligand displacement assay
[8] = target: D(3) dopamine receptor (Homo sapiens) (UniProt P35462); assay: Binding affinity to dopamine D3 receptor at 10 uM by radioligand displacement assay
[9] = target: 5-hydroxytryptamine receptor 7 (Homo sapiens) (UniProt P34969); assay: Binding affinity to 5HT7 receptor at 10 uM by radioligand displacement assay
[10] = Binding affinity to sigma2 receptor at 10 uM by radioligand displacement assay
[11] = target: Alpha-1A adrenergic receptor (Homo sapiens) (UniProt P35348); assay: Binding affinity to alpha1A adrenergic receptor at 10 uM by radioligand displacement assay
[12] = target: Alpha-2A adrenergic receptor (Homo sapiens) (UniProt P08913); assay: Binding affinity to alpha2A adrenergic receptor at 10 uM by radioligand displacement assay
[13] = target: Alpha-1B adrenergic receptor (Homo sapiens) (UniProt P35368); assay: Binding affinity to Alpha-1B adrenergic receptor at 10 uM by radioligand displacement assay
[14] = target: Neuronal acetylcholine receptor; alpha2/beta4 (Rattus norvegicus, UniProt P12389+P12392); assay: Displacement of [3H]epibatidine from rat alpha2beta4 receptor; type: protein-complex assay
Liver microsomes = assay: Metabolic stability in human liver microsomes at 1 uM; type: ADME, Microsome
[15] = target: T2, Neuronal acetylcholine receptor; alpha4/beta2 (Rattus norvegicus, UniProt P09483+P12390); assay: Displacement of [3H]epibatidine from rat alpha4beta2 nAChR receptor; type: protein-complex assay
T2 sequence (P09483 whole entry): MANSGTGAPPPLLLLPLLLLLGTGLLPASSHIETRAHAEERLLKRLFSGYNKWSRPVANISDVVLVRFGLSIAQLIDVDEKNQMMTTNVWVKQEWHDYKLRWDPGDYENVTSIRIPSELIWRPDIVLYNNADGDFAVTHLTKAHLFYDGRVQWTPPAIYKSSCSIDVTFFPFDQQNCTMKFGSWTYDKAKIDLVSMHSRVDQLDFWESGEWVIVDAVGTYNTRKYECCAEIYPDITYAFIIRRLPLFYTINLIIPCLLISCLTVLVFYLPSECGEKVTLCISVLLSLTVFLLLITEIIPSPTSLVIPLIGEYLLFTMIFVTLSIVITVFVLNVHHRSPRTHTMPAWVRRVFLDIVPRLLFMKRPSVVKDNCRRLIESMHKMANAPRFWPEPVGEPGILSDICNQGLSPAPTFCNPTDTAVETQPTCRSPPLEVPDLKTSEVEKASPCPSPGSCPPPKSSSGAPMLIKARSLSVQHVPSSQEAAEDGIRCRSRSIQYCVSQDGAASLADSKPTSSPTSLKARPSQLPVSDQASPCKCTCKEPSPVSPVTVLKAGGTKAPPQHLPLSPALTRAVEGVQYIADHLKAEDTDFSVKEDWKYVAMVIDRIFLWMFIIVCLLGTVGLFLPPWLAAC
T2 sequence (P12390 whole entry): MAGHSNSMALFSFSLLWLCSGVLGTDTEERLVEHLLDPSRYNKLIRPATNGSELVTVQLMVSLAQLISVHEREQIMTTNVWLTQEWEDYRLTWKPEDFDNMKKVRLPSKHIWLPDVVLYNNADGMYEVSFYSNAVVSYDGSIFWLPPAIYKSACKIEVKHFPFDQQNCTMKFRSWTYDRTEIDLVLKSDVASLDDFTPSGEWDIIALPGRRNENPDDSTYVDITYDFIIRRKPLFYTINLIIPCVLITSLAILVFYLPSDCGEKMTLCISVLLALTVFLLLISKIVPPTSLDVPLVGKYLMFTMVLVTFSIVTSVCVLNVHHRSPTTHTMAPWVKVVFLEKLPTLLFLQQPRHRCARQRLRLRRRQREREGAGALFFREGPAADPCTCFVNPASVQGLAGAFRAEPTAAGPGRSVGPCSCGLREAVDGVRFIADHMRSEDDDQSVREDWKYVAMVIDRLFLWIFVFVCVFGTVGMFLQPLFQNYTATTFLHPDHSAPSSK

Mus musculus [16] = assay: Antidepressant activity in BALB/cJ mouse assessed as decrease in immobility time at 10 mg/kg, po after 30 mins by forced swim test; type: functional, organism-based; parameters: dose 10 mg/kg
In short: (§1)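 Male BALB/cJ mice, 8–10 weeks old, dosed by oral gavage with compound in injectable water (10 mL/kg). Sertraline served as positive control. Forced swim begins 30 min after dosing, in a cylinder with 12 cm of 23 ± 1 °C water; total immobility recorded over 6 min. ANOVA followed by Newman-Keuls post hoc test.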

[17] = target: T2, Neuronal acetylcholine receptor; alpha4/beta2; assay: Displacement of [3H]epibatidine from rat alpha4beta2 receptor expressed in HEK cells; type: cell-based, HEK293
In short: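 Competition binding of [3H]epibatidine to membrane fractions from HEK cells stably transfected with rat α4 and β2 subunits; Ki values for blockade of specific binding.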

[18] = target: Beta-2 adrenergic receptor (Homo sapiens) (UniProt P07550); assay: Binding affinity to beta2 adrenergic receptor at 10 uM by radioligand displacement assay
[19] = target: Delta-type opioid receptor (Homo sapiens) (UniProt P41143); assay: Binding affinity to delta opioid receptor at 10 uM by radioligand displacement assay
Rattus norvegicus = species: Rattus norvegicus; assay: Selectivity ratio of Ki for rat alpha4beta2 nAChR over Ki for rat alpha3beta4 nAChR
[20] = target: Sigma non-opioid intracellular receptor 1 (Homo sapiens) (UniProt Q99720); assay: Binding affinity to sigma1 receptor at 10 uM by radioligand displacement assay
Sequence of Sigma non-opioid intracellular receptor 1 (Homo sapiens) (Q99720 whole entry): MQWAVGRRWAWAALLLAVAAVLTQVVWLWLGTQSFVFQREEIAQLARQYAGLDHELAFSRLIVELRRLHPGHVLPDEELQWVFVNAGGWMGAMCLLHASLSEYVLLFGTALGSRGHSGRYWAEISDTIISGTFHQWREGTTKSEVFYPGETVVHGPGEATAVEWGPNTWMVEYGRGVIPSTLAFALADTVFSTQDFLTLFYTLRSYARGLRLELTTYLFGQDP

[21] = target: D(2) dopamine receptor (Homo sapiens) (UniProt P14416); assay: Binding affinity to dopamine D2 receptor at 10 uM by radioligand displacement assay
[22] = target: T1, Neuronal acetylcholine receptor; alpha4/beta2; assay: Antagonist activity at human alpha4beta2 nAChR expressed in SH-EP1 cells assessed as inhibition of carbamylcholine-induced 86Rb+ ion efflux by liquid scintillation counting; type: functional, cell-based
[23] = target: Muscarinic acetylcholine receptor M1 (Homo sapiens) (UniProt P11229); assay: Binding affinity to muscarinic M1 receptor at 10 uM by radioligand displacement assay
[24] = target: T3, Kappa-type opioid receptor (Homo sapiens, UniProt P41145); assay: Binding affinity to kappa opioid receptor by radioligand displacement assay
T3 sequence (P41145 whole entry): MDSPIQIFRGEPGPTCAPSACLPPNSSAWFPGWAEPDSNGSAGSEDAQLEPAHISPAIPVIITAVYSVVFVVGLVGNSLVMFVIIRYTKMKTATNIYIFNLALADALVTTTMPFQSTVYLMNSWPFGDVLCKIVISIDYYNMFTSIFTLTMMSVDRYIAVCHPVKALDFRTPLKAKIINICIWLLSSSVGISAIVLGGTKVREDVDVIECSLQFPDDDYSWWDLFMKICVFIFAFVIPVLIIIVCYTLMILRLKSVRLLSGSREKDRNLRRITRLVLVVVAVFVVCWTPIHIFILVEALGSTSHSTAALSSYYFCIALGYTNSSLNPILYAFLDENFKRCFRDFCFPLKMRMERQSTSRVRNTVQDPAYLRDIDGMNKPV

Plasma = assay: Plasma protein binding in CD1 mouse at 10 uM; type: ADME, cell-free
[25] = target: Alpha-2B adrenergic receptor (Homo sapiens) (UniProt P18089); assay: Binding affinity to alpha2B adrenergic receptor at 10 uM by radioligand displacement assay
Liver = assay: Metabolic stability in mouse liver microsomes at 1 uM; type: ADME, Microsome
[26] = target: T1, Neuronal acetylcholine receptor; alpha4/beta2; assay: Antagonist activity at human alpha4beta2 nAChR expressed in SH-EP1 cells assessed as inhibition of carbamylcholine-induced 86Rb+ ion efflux by liquid scintillation counting relative to mecamylamine; type: functional, cell-based
[27] = target: Muscarinic acetylcholine receptor M4 (Homo sapiens) (UniProt P08173); assay: Binding affinity to muscarinic M4 receptor at 10 uM by radioligand displacement assay
[28] = target: D(1A) dopamine receptor (Homo sapiens) (UniProt P21728); assay: Binding affinity to dopamine D1 receptor at 10 uM by radioligand displacement assay
[29] = target: 5-hydroxytryptamine receptor 1A (Homo sapiens) (UniProt P08908); assay: Binding affinity to 5HT1A receptor at 10 uM by radioligand displacement assay
Mus musculus [30] = assay: Antidepressant activity in BALB/cJ mouse assessed as decrease in immobility time at 1 mg/kg, ip after 30 mins by forced swim test; type: functional, organism-based; parameters: dose 1 mg/kg
In short: (§2)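 Male BALB/cJ mice, 8–10 weeks old; compound in injectable water given ip at 10 mL/kg. Sertraline (10 or 20 mg/kg) served as positive control. 30 min post-dose, each mouse placed in a glass cylinder with 12 cm of 23 ± 1 °C water; immobility (floating) timed over a 6 min trial. n = 10/group; ANOVA with post hoc test.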

[31] = Binding affinity to GABAA receptor at 10 uM by radioligand displacement assay
[32] = target: Neuronal acetylcholine receptor; alpha3/beta2 (Rattus norvegicus, UniProt P04757+P12390); assay: Displacement of [3H]epibatidine from rat alpha3beta2 receptor; type: protein-complex assay
Sequence of Neuronal acetylcholine receptor; alpha3/beta2 (P04757 whole entry): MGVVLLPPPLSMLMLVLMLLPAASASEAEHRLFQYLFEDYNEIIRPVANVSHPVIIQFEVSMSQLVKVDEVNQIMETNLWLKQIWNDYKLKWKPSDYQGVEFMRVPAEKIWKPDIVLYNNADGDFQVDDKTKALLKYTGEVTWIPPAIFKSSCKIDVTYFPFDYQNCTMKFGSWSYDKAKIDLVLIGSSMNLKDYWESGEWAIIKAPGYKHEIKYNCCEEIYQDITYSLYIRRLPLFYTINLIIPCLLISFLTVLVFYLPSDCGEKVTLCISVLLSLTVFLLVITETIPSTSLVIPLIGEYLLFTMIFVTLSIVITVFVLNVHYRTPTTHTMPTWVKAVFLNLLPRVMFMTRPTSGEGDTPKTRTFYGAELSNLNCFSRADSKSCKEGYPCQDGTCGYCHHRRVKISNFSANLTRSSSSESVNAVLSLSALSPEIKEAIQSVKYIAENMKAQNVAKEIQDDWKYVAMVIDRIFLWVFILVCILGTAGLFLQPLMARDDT
Sequence of Neuronal acetylcholine receptor; alpha3/beta2 (P12390 whole entry): as the sequence (P12390 whole entry) above

Mus musculus [33] = assay: Antidepressant activity in BALB/cJ mouse assessed as decrease in immobility time at 1 mg/kg, po after 30 mins by forced swim test; type: functional, organism-based; parameters: dose 1 mg/kg; in short: as §1
[34] = Binding affinity to 5HT3 receptor at 10 uM by radioligand displacement assay
[35] = target: Alpha-1D adrenergic receptor (Homo sapiens) (UniProt P25100); assay: Binding affinity to Alpha-1D adrenergic receptor at 10 uM by radioligand displacement assay
[36] = target: Histamine H2 receptor (Homo sapiens) (UniProt P25021); assay: Binding affinity to histamine H2 receptor at 10 uM by radioligand displacement assay
Mus musculus [37] = assay: Antidepressant activity in BALB/cJ mouse assessed as decrease in immobility time at 3 mg/kg, po after 30 mins by forced swim test; type: functional, organism-based; parameters: dose 3 mg/kg; in short: as §1
[38] = target: 5-hydroxytryptamine receptor 2A (Homo sapiens) (UniProt P28223); assay: Binding affinity to 5HT2A receptor at 10 uM by radioligand displacement assay
[39] = Inhibition of cytochrome P450; type: ADME
In short: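 Inhibitory potential tested against nine different CYP450 enzymes.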

[40] = target: Neuronal acetylcholine receptor; alpha4/beta4 (Rattus norvegicus, UniProt P09483+P12392); assay: Displacement of [3H]epibatidine from rat alpha4beta4 nAChR receptor; type: protein-complex assay
[41] = target: Alpha-2C adrenergic receptor (Homo sapiens) (UniProt P18825); assay: Binding affinity to Alpha-2C adrenergic receptor at 10 uM by radioligand displacement assay
[42] = target: T1, Neuronal acetylcholine receptor; alpha4/beta2; assay: Agonist activity at human alpha4beta2 nAChR expressed in human SH-EP1 cells assessed as increase of carbamylcholine-induced 86Rb+ ion efflux by liquid scintillation counting relative to carbamylcholine; type: functional, cell-based
[43] = target: 5-hydroxytryptamine receptor 6 (Homo sapiens) (UniProt P50406); assay: Binding affinity to 5HT6 receptor at 10 uM by radioligand displacement assay
Mus musculus [44] = assay: Antidepressant activity in BALB/cJ mouse assessed as decrease in immobility time at 3 mg/kg, ip after 30 mins by forced swim test; type: functional, organism-based; parameters: dose 3 mg/kg; in short: as §2
[45] = target: 5-hydroxytryptamine receptor 2C (Homo sapiens) (UniProt P28335); assay: Binding affinity to 5HT2C receptor at 10 uM by radioligand displacement assay
[46] = target: 5-hydroxytryptamine receptor 1D (Homo sapiens) (UniProt P28221); assay: Binding affinity to 5HT1D receptor at 10 uM by radioligand displacement assay
[47] = target: Neuronal acetylcholine receptor; alpha2/beta2 (Rattus norvegicus, UniProt P12389+P12390); assay: Displacement of [3H]epibatidine from rat alpha2beta2 receptor; type: protein-complex assay
[48] = target: D(4) dopamine receptor (Homo sapiens) (UniProt P21917); assay: Binding affinity to dopamine D4 receptor at 10 uM by radioligand displacement assay
[49] = target: D(1B) dopamine receptor (Homo sapiens) (UniProt P21918); assay: Binding affinity to dopamine D5 receptor at 10 uM by radioligand displacement assay
[50] = target: Beta-1 adrenergic receptor (Homo sapiens) (UniProt P08588); assay: Binding affinity to beta1 adrenergic receptor at 10 uM by radioligand displacement assay
[51] = Binding affinity to rat benzodiazepine receptor at 10 uM by radioligand displacement assay
[52] = target: Neuronal acetylcholine receptor; alpha3/beta4 (Rattus norvegicus, UniProt P04757+P12392); assay: Displacement of [3H]epibatidine from rat alpha3beta4 nAChR receptor; type: protein-complex assay
Sequence of Neuronal acetylcholine receptor; alpha3/beta4 (P04757 whole entry): as the sequence (P04757 whole entry) above
Sequence of Neuronal acetylcholine receptor; alpha3/beta4 (P12392 whole entry): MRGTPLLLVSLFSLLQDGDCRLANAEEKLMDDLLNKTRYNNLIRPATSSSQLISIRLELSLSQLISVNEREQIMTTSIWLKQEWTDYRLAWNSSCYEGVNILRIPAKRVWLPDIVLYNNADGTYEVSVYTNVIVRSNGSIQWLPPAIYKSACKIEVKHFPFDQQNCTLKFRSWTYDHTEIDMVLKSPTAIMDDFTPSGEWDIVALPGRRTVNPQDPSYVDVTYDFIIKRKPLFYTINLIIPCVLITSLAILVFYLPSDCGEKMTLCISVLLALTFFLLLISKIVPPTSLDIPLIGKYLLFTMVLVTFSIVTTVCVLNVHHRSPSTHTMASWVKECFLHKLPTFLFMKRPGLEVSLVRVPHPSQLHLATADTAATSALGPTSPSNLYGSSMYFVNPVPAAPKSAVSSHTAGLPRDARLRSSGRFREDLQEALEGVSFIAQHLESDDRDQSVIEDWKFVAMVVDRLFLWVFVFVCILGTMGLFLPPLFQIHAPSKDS

[53] = target: Histamine H4 receptor (Homo sapiens) (UniProt Q9H3N8); assay: Binding affinity to histamine H4 receptor at 10 uM by radioligand displacement assay
[54] = target: T3, Kappa-type opioid receptor; assay: Binding affinity to kappa opioid receptor at 10 uM by radioligand displacement assay
[55] = target: 5-hydroxytryptamine receptor 1B (Homo sapiens) (UniProt P28222); assay: Binding affinity to 5HT1B receptor at 10 uM by radioligand displacement assay
[56] = target: Sodium-dependent serotonin transporter (Homo sapiens) (UniProt P31645); assay: Binding affinity to SERT at 10 uM by radioligand displacement assay
[57] = target: Mu-type opioid receptor (Homo sapiens) (UniProt P35372); assay: Binding affinity to MOR at 10 uM by radioligand displacement assay
Mus musculus [58] = assay: Antidepressant activity in BALB/cJ mouse assessed as decrease in immobility time at 30 mg/kg, ip after 30 mins by forced swim test; type: functional, organism-based; parameters: dose 30 mg/kg; in short: as §2

Cl.OCCCc1cc(-c2cncc(OC[C@@H]3CCN3)c2)on1
inhibition [1]: 14.2%
inhibition [2]: 4.1%
inhibition [3]: 11.4%
EC50 [4]: 36 nM
inhibition [5]: -6.8%
inhibition [6]: 6.2%
inhibition [7]: 17.7%
inhibition [8]: 15.3%
inhibition [9]: 16.2%
inhibition [10]: -4.3%
inhibition [11]: -9.5%
inhibition [12]: -0.5%
inhibition [13]: -0.4%
Ki [14]: 1410 nM
Stability (Liver microsomes): Stable
Ki [15]: 0.67 nM
Activity (Mus musculus [16]): Active
Ki [17]: 0.67 nM
inhibition [18]: -1%
inhibition [19]: 6.4%
Ratio Ki (Rattus norvegicus): 15000
inhibition [20]: 25.9%
inhibition [21]: 19.8%
IC50 [22]: 61 nM
inhibition [23]: 2%
Ki [24]: > 10000 nM
PPB (Plasma): 26%
inhibition [25]: 10.8%
Stability (Liver): Stable
Efficacy [26]: 68%
inhibition [27]: 2%
inhibition [28]: -3.3%
inhibition [29]: 0.3%
Activity (Mus musculus [30]): inactive
inhibition [31]: 26.9%
Ki [32]: 16 nM
Activity (Mus musculus [33]): inactive
inhibition [34]: 18.8%
inhibition [35]: 2.9%
inhibition [36]: 42.6%
Activity (Mus musculus [37]): inactive
inhibition [38]: 22.2%
inhibition (INH) [39]: Not Active
Ki [40]: 182 nM
inhibition [41]: 22%
Efficacy [42]: 13%
inhibition [43]: 22.3%
Activity (Mus musculus [44]): Active
inhibition [45]: 14.6%
inhibition [46]: 7.1%
Ki [47]: 0.9 nM
inhibition [48]: 19.8%
inhibition [49]: -1.8%
inhibition [50]: -3.2%
inhibition [51]: 21.7%
Ki [52]: > 10000 nM
inhibition [53]: -4.4%
inhibition [54]: 20%
inhibition [55]: -9.9%
inhibition [56]: -0.6%
inhibition [57]: 14.2%

OCc1cc(-c2cncc(OC[C@@H]3CCN3)c2)on1
EC50 [4]: 25 nM
Ki [14]: 310 nM
Ki [15]: 0.31 nM
Ki [17]: 0.31 nM
Ratio Ki (Rattus norvegicus): 20000
IC50 [22]: 16 nM
Efficacy [26]: 66%
Activity (Mus musculus [58]): Active
Ki [32]: 2.9 nM
Ki [40]: 81 nM
Efficacy [42]: 13%
Ki [47]: 0.32 nM
Ki [52]: 6660 nM
